Active and inactive are the calls of the source. No cut-off for these calls is given here.
test system: not listed separately; experiment: cells; conditions: Oryctolagus cuniculus, New Zealand white, Platelet, read-out: INH

Compound | inhibition at 30 µM [%]
COC(=O)[C@H](c1ccccc1Cl)N1CCc2sccc2C1 [CLOPIDOGREL] | 80.2

test system: not listed separately; experiment: Antiplatelet activity against New Zealand white rabbit platelets assessed as inhibition of ADP-induced platelet aggregation preincubated for 2 mins before challenge […] by spectrophotometry; type: functional, cell-based; conditions: Oryctolagus cuniculus
Outline: (§1)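 Resuspended in Tyrode's with 1 mM Ca2+ at 2.5 × 10^8/mL, stirred at 900 rpm. Sample in DMSO (0.5% final) for 2 min at 37 °C, then ADP 20 μM, AA 100 μM or PAF 10 nM. Read-out: maximal turbidimetric light-transmission rise within 4 min. Inhibition is calculated against vehicle.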

Compound | IC50 [µM]
C[C@@H]1[C@@H](c2ccc3c(c2)OCO3)c2c(c(O)cc3c2OCO3)C[C@H]1C | 40.3
C=CCc1cc(OC)c(O[C@H](C)[C@H](OC(C)=O)c2cc(OC)c(OC)c(OC)c2)c(OC)c1 | 28.1
COc1cc(OC)c(C[C@H](C)[C@H](C)Cc2cc3c(cc2O)OCO3)cc1O (relative stereo) | 30
COC1=CC(=O)C(C[C@H](C)[C@H](C)Cc2cc3c(cc2O)OCO3)=CC1=O (relative stereo) | 9.8
COc1ccc([C@H]2O[C@@H](c3cc(OC)c4c(c3)OCO4)[C@H](C)[C@@H]2C)cc1OC (relative stereo) | 56
C/C=C/c1cc(OC)c2c(c1)[C@H](C)[C@@H](c1ccc3c(c1)OCO3)O2 [(-)-LICARIN B] | 50.6
CC(Cc1cc2c(cc1O)OCO2)C(C)C(=O)c1ccc2c(c1)OCO2 (stereo unspecified) [SAUCERNEOL G] | 34.6

test system: Platelet; experiment: (§2) Antiplatelet activity against New Zealand white rabbit platelets assessed as inhibition of ADP-induced platelet aggregation preincubated at 100 uM for 2 mins before challenge […] by spectrophotometry; type: functional; conditions: Oryctolagus cuniculus
Outline: as §1

Compound | inhibition
C[C@@H]1[C@H]2c3cc4c(cc3O[C@@]35OCOC3=CC(=O)[C@H](C[C@H]1C)[C@@H]25)OCO4 [SAUCHINONE] | inactive

test system: not listed separately; experiment: as §2; type: functional; conditions: Oryctolagus cuniculus
Outline: as §1

Compound | inhibition at 100 µM [%]
C[C@@H]1[C@@H](c2ccc3c(c2)OCO3)c2c(c(O)cc3c2OCO3)C[C@H]1C | 84
COc1ccc([C@H]2O[C@@H](c3ccc(OC)c(OC)c3)[C@@H](C)[C@H]2C)cc1OC | 51.8
C=CCc1cc(OC)c(O[C@H](C)[C@H](OC(C)=O)c2cc(OC)c(OC)c(OC)c2)c(OC)c1 | 84.7
COc1cc(C[C@H](C)[C@H](C)Cc2cc3c(cc2O)OCO3)c(O)cc1O (relative stereo) | 68.2
COc1cc(O)c(C[C@H](C)[C@H](C)Cc2cc3c(cc2O)OCO3)cc1OC (relative stereo) | 71.5
COc1cc(OC)c(C[C@H](C)[C@H](C)Cc2cc3c(cc2O)OCO3)cc1O (relative stereo) | 85.2
COC1=CC(=O)C(C[C@H](C)[C@H](C)Cc2cc3c(cc2O)OCO3)=CC1=O (relative stereo) | 90.4
COc1ccc([C@@H]2O[C@H](c3cc(OC)c4c(c3)OCO4)[C@@H](C)[C@@H]2C)cc1OC (relative stereo) | 19.1
COc1ccc([C@H]2O[C@@H](c3cc(OC)c4c(c3)OCO4)[C@H](C)[C@@H]2C)cc1OC (relative stereo) | 75.6
C/C=C/c1cc(OC)c2c(c1)[C@H](C)[C@@H](c1ccc3c(c1)OCO3)O2 [(-)-LICARIN B] | 86.7
C[C@@H]1O[C@@H](Oc2c(-c3ccc(O)c(O)c3)oc3cc(O)cc(O)c3c2=O)[C@H](O)[C@H](O)[C@H]1O [QUERCITRIN] | 83.1
CC(Cc1cc2c(cc1O)OCO2)C(C)C(=O)c1ccc2c(c1)OCO2 (stereo unspecified) [SAUCERNEOL G] | 90.9
C[C@@H]1[C@H]2c3cc4c(cc3O[C@@]35OCOC3=CC(=O)[C@H](C[C@H]1C)[C@H]25)OCO4 [SAUCHINONE A] | 48.2

test system: not listed separately; experiment: Antiplatelet activity against New Zealand white rabbit platelets assessed as inhibition of PAF-induced platelet aggregation preincubated at 100 uM for 2 mins before challenge […] by spectrophotometry; type: functional; conditions: Oryctolagus cuniculus
Outline: as §1

Compound | inhibition at 100 µM [%]
C[C@@H]1[C@@H](c2ccc3c(c2)OCO3)c2c(c(O)cc3c2OCO3)C[C@H]1C | 0.6
COc1ccc([C@H]2O[C@@H](c3ccc(OC)c(OC)c3)[C@@H](C)[C@H]2C)cc1OC | 94.4
C=CCc1cc(OC)c(O[C@H](C)[C@H](OC(C)=O)c2cc(OC)c(OC)c(OC)c2)c(OC)c1 | 68.1
COc1cc(C[C@H](C)[C@H](C)Cc2cc3c(cc2O)OCO3)c(O)cc1O (relative stereo) | 11.7
COc1cc(O)c(C[C@H](C)[C@H](C)Cc2cc3c(cc2O)OCO3)cc1OC (relative stereo) | 7
COc1cc(OC)c(C[C@H](C)[C@H](C)Cc2cc3c(cc2O)OCO3)cc1O (relative stereo) | 26.7
COC1=CC(=O)C(C[C@H](C)[C@H](C)Cc2cc3c(cc2O)OCO3)=CC1=O (relative stereo) | 92
COc1ccc([C@@H]2O[C@H](c3cc(OC)c4c(c3)OCO4)[C@@H](C)[C@@H]2C)cc1OC (relative stereo) | 42
COc1ccc([C@H]2O[C@@H](c3cc(OC)c4c(c3)OCO4)[C@H](C)[C@@H]2C)cc1OC (relative stereo) | 98.9
C/C=C/c1cc(OC)c2c(c1)[C@H](C)[C@@H](c1ccc3c(c1)OCO3)O2 [(-)-LICARIN B] | 5.3
C[C@@H]1O[C@@H](Oc2c(-c3ccc(O)c(O)c3)oc3cc(O)cc(O)c3c2=O)[C@H](O)[C@H](O)[C@H]1O [QUERCITRIN] | 6.8
CC(Cc1cc2c(cc1O)OCO2)C(C)C(=O)c1ccc2c(c1)OCO2 (stereo unspecified) [SAUCERNEOL G] | 3.9
C[C@@H]1[C@H]2c3cc4c(cc3O[C@@]35OCOC3=CC(=O)[C@H](C[C@H]1C)[C@H]25)OCO4 [SAUCHINONE A] | 23.6
C[C@@H]1[C@H]2c3cc4c(cc3O[C@@]35OCOC3=CC(=O)[C@H](C[C@H]1C)[C@@H]25)OCO4 [SAUCHINONE] | 11.8

test system: not listed separately; experiment: Antiplatelet activity against New Zealand white rabbit platelets assessed as inhibition of PAF-induced platelet aggregation preincubated for 2 mins before challenge […] by spectrophotometry; type: functional, cell-based; conditions: Oryctolagus cuniculus
Outline: as §1, with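 “Washed rabbit platelets: PRP made with 5 mM EDTA (final), then washed in Ca2+-free Tyrode's with 0.35% BSA, heparin and apyrase at 37 °C for 20 min. Resuspended” for “Resuspended”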

Compound | IC50 [µM]
COc1ccc([C@H]2O[C@@H](c3ccc(OC)c(OC)c3)[C@@H](C)[C@H]2C)cc1OC | 9.1
C=CCc1cc(OC)c(O[C@H](C)[C@H](OC(C)=O)c2cc(OC)c(OC)c(OC)c2)c(OC)c1 | 79.4
COC1=CC(=O)C(C[C@H](C)[C@H](C)Cc2cc3c(cc2O)OCO3)=CC1=O (relative stereo) | 61.7
COc1ccc([C@H]2O[C@@H](c3cc(OC)c4c(c3)OCO4)[C@H](C)[C@@H]2C)cc1OC (relative stereo) | 37.2

test system: not listed separately; experiment: Antiplatelet activity against New Zealand white rabbit platelets assessed as inhibition of PAF-induced platelet aggregation preincubated at 10 uM for 2 mins before challenge […] by spectrophotometry; type: functional; conditions: Oryctolagus cuniculus
Outline: as §1, with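 “Washed rabbit platelets: PRP made with 5 mM EDTA (final), then washed in Ca2+-free Tyrode's with 0.35% BSA, heparin and apyrase at 37 °C for 20 min. Resuspended” for “Resuspended”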

Compound | inhibition at 10 µM [%]
CCCCCCCCCCCCCCCCCCNC(=O)OCC(COP(=O)([O-])OCC[n+]1ccsc1)OC (stereo unspecified) | 94.8

test system: Platelet; experiment: Prothrombotic activity in New Zealand white rabbit platelets assessed as increase in platelet aggregation at 100 uM by spectrophotometry; type: functional, Oryctolagus cuniculus; conditions: not given
Outline: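 Washed rabbit platelets are prepared the same way: 2.5 × 10^8/mL in Tyrode's with 1 mM Ca2+, stirred at 900 rpm at 37 °C, DMSO fixed at 0.5% final. Compound is added alone, with no agonist. Aggregation is read turbidimetrically as light transmission, with suspension set as 0% and buffer as 100%. The result is reported as % increase in aggregation.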

Compound | Activity [%]
C[C@H](Cc1cc2c(cc1O)OCO2)[C@@H](C)Cc1cc2c(cc1O)OCO2 | 49.5
COc1cc(C[C@H](C)[C@H](C)Cc2cc3c(cc2O)OCO3)ccc1O (relative stereo) | 66.1
COc1cc(C[C@@H](C)[C@H](C)Cc2ccc(O)c(OC)c2)ccc1O [(-)-DIHYDROGUAIARETICACID] | 76.4
C/C=C/c1cc(OC)c2c(c1)[C@H](C)[C@@H](c1ccc(O)c(OC)c1)O2 [LICARIN A] | 66.8

test system: not listed separately; experiment: Antiplatelet activity against New Zealand white rabbit platelets assessed as inhibition of arachidonic acid-induced platelet aggregation preincubated at 100 uM for 2 mins before challenge […] by spectrophotometry; type: functional; conditions: Oryctolagus cuniculus
Outline: as §1

Compound | inhibition at 100 µM [%]
C[C@@H]1[C@@H](c2ccc3c(c2)OCO3)c2c(c(O)cc3c2OCO3)C[C@H]1C | 83.7
COc1ccc([C@H]2O[C@@H](c3ccc(OC)c(OC)c3)[C@@H](C)[C@H]2C)cc1OC | 19.4
C=CCc1cc(OC)c(O[C@H](C)[C@H](OC(C)=O)c2cc(OC)c(OC)c(OC)c2)c(OC)c1 | 93.5
COc1cc(C[C@H](C)[C@H](C)Cc2cc3c(cc2O)OCO3)c(O)cc1O (relative stereo) | 90.9
COc1cc(O)c(C[C@H](C)[C@H](C)Cc2cc3c(cc2O)OCO3)cc1OC (relative stereo) | 73
COc1cc(OC)c(C[C@H](C)[C@H](C)Cc2cc3c(cc2O)OCO3)cc1O (relative stereo) | 96.8
COC1=CC(=O)C(C[C@H](C)[C@H](C)Cc2cc3c(cc2O)OCO3)=CC1=O (relative stereo) | 98.7
COc1ccc([C@@H]2O[C@H](c3cc(OC)c4c(c3)OCO4)[C@@H](C)[C@@H]2C)cc1OC (relative stereo) | 54.4
COc1ccc([C@H]2O[C@@H](c3cc(OC)c4c(c3)OCO4)[C@H](C)[C@@H]2C)cc1OC (relative stereo) | 80.3
C/C=C/c1cc(OC)c2c(c1)[C@H](C)[C@@H](c1ccc3c(c1)OCO3)O2 [(-)-LICARIN B] | 42.5
CC(=O)Oc1ccccc1C(=O)O [ASPIRIN] | 99.7
C[C@@H]1O[C@@H](Oc2c(-c3ccc(O)c(O)c3)oc3cc(O)cc(O)c3c2=O)[C@H](O)[C@H](O)[C@H]1O [QUERCITRIN] | 21.8
CC(Cc1cc2c(cc1O)OCO2)C(C)C(=O)c1ccc2c(c1)OCO2 (stereo unspecified) [SAUCERNEOL G] | 94.1
C[C@@H]1[C@H]2c3cc4c(cc3O[C@@]35OCOC3=CC(=O)[C@H](C[C@H]1C)[C@H]25)OCO4 [SAUCHINONE A] | 28.2
C[C@@H]1[C@H]2c3cc4c(cc3O[C@@]35OCOC3=CC(=O)[C@H](C[C@H]1C)[C@@H]25)OCO4 [SAUCHINONE] | 10.7

test system: not listed separately; experiment: Antiplatelet activity against New Zealand white rabbit platelets assessed as inhibition of arachidonic acid-induced platelet aggregation preincubated for 2 mins before challenge […] by spectrophotometry; type: functional, cell-based; conditions: Oryctolagus cuniculus
Outline: as §1, with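 “Washed rabbit platelets: PRP made with 5 mM EDTA (final), then washed in Ca2+-free Tyrode's with 0.35% BSA, heparin and apyrase at 37 °C for 20 min. Resuspended” for “Resuspended”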

Compound | IC50 [µM]
C[C@@H]1[C@@H](c2ccc3c(c2)OCO3)c2c(c(O)cc3c2OCO3)C[C@H]1C | 71.4
C=CCc1cc(OC)c(O[C@H](C)[C@H](OC(C)=O)c2cc(OC)c(OC)c(OC)c2)c(OC)c1 | 60.3
COc1cc(OC)c(C[C@H](C)[C@H](C)Cc2cc3c(cc2O)OCO3)cc1O (relative stereo) | 29.4
COC1=CC(=O)C(C[C@H](C)[C@H](C)Cc2cc3c(cc2O)OCO3)=CC1=O (relative stereo) | 14
COc1ccc([C@H]2O[C@@H](c3cc(OC)c4c(c3)OCO4)[C@H](C)[C@@H]2C)cc1OC (relative stereo) | 85
CC(Cc1cc2c(cc1O)OCO2)C(C)C(=O)c1ccc2c(c1)OCO2 (stereo unspecified) [SAUCERNEOL G] | 25.9

— ChEMBL document CHEMBL3102821, “Lignans from the aerial parts of Saururus chinensis: isolation, structural characterization, and their effects on platelet aggregation” (J Nat Prod, 2014)
